Experimental data from ChEMBL document CHEMBL3272335, “Dibenz[b,e]oxepinalkanoic acids as nonsteroidal antiinflammatory agents. 1. 6,11-Dihydro-11-oxodibenz]b,e]oxepin-2-acetic acids” (J Med Chem, 1977).

Columns and labels:
Mus musculus = experiment: Analgesic activity in po dosed CD-1 mouse assessed as inhibition of phenylquinone-induced writhing administered prior to phenylquinone challenge measured 5 mins after phenylquinone injection; type: functional; details: CD-1, po
Outline: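 Male CD-1 Charles River mice (18-24 g), fed ad libitum, are dosed orally with drug as an aqueous suspension with Tween 80 (10 ml/kg); controls get vehicle. Phenylquinone (0.125% in 5% aqueous ethanol) is given ip at 10 ml/kg at the peak-activity time. Writhes are counted for 10 min, starting 5 min post-injection. Ten mice per group, four doses. Result is % inhibition of writhes versus control; ED50 by Litchfield-Wilcoxon.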

Rattus norvegicus [1] = experiment: Antiinflammatory activity in po dosed Wistar rat assessed as inhibition of carrageenan-induced paw edema administered 1 hr prior to carrageenan challenge measured 3 hrs post-carrageenan injection; type: functional
Outline: (§1)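 Female Carworth Wistar rats (120-150 g), ten per group, are fasted 12-16 h with water allowed. Compounds are given orally as an aqueous Tween 80 suspension (10 ml/kg); controls get vehicle. After 1 h, 0.1 ml of 1% carrageenan is injected subplantar into the left hind paw. Paw volume is read by mercury displacement before and 3 h after injection. Result is % edema difference versus control.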

[2] = Ulcerogenicity in po dosed Wistar rat assessed as induction of gastric irritation; type: toxicity, organism-based, Stomach; details: in vivo, read-out: ID50 (the source's name)
Outline: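 Groups of eight male Wistar rats (150-175 g) are fasted 48 h with water allowed, then dosed orally (10 ml/kg); controls get vehicle. Rats are killed at 3, 5 and 7 h post-dose, and stomach and intestines are examined for erosion, ulcer or perforation. ID50 is the dose causing irritation in 50% of animals.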

Rattus norvegicus [3] = experiment: Antiinflammatory activity against Mycobacterium butyricum adjuvant-induced polyarthritis in po dosed Lewis albino rat assessed as decrease in non-injected paw edema administered daily for 21 days […]; type: functional
Outline: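 Female Charles River-Lewis albino rats, 150-170 g, groups of ten, housed singly; heat-killed dry Mycobacterium butyricum in white paraffin oil (0.5 mg/0.1 ml) injected into left hind paw. Oral dosing as aqueous suspension with Tween 80 (10 ml/kg), starting the day before adjuvant and daily for 21 days; vehicle controls. Paw volume by mercury displacement from injection day onward; ED50 by Litchfield-Wilcoxon with 95% confidence limits.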

[4] = Therapeutic ratio of ID50 for ulcerogenicity in Wistar rat to ED50 for antiinflammatory activity against Mycobacterium butyricum adjuvant-induced polyarthritis in Lewis albino rat adjuvant treated paw; type: ADME; details: in vivo, read-out: TI
Outline: (§2)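 Ratio of the gastric irritation ID50 (oral dose, Wistar rats, lesions scored as irritation in 50% of animals) to the adjuvant polyarthritis ED50 (Lewis rats, 21-day oral dosing). The ED50 is taken from the adjuvant-injected paw or the noninjected paw, with paw volume measured by mercury displacement.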

Rattus norvegicus [5] = experiment: Antiinflammatory activity against Mycobacterium butyricum adjuvant-induced polyarthritis in po dosed Lewis albino rat assessed as decrease in adjuvant treated paw edema administered daily for 21 days […]; type: functional
Outline: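 Female Charles River-Lewis albino rats (150-170 g), ten per group, housed individually. Heat-killed Mycobacterium butyricum in paraffin oil (0.5 mg/0.1 ml) is injected into the left hind paw. Oral dosing starts the day before adjuvant and continues daily for 21 days, using a Tween 80 aqueous suspension. Paw volume is measured by mercury displacement from injection day onward. ED50 by Litchfield-Wilcoxon, with 95% confidence limits.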

[6] = Therapeutic ratio of ID50 for ulcerogenicity in Wistar rat to ED50 for antiinflammatory activity against Mycobacterium butyricum adjuvant-induced polyarthritis in Lewis albino rat non-injected paw; type: ADME; details: in vivo, read-out: TI; outline: as §2
Rattus norvegicus [7] = experiment: Antiinflammatory activity in Wistar rat assessed as inhibition of carrageenan-induced paw edema at 50 mg/kg, po administered 1 hr prior to carrageenan challenge measured 3 hrs post-carrageenan injection; type: functional; outline: as §1

SMILES	ED50 (Mus musculus) [mg/kg]	ED50 (Rattus norvegicus [1]) [mg/kg]	other results
NC(=O)Cc1ccc2c(c1)C(=O)c1ccccc1CO2	> 100	> 100	–
O=C(O)Cc1ccc2c(c1)C(=O)c1ccc(Cl)cc1CO2	34.3	26.5	–
O=C(O)Cc1ccc2c(c1)C(=O)c1ccccc1CO2 [ISOXEPAC]	7.57	–	TD50 [2]: 82.5 mg/kg; ED50 (Rattus norvegicus [3]): 1.06 mg/kg; selectivity ratio [4]: 39; ED50 (Rattus norvegicus [5]): 2.1 mg/kg; selectivity ratio [6]: 78
O=C(Cc1ccc2c(c1)C(=O)c1ccccc1CO2)OCc1ccccc1	–	> 50	–
O=C(O)Cc1ccc2c(c1)C(=O)c1cc(Cl)ccc1CO2	> 50	> 50	–
COC(=O)Cc1ccc2c(c1)C(=O)c1ccccc1CO2	26.6	31	–
OCCc1ccc2c(c1)C(O)c1ccccc1CO2 (centres undefined)	–	> 200	–
COc1ccc2c(c1)c(CC(=O)O)c(C)n2C(=O)c1ccc(Cl)cc1 [INDOMETHACIN]	0.7	–	TD50 [2]: 1.8 mg/kg; ED50 (Rattus norvegicus [3]): 0.27 mg/kg; selectivity ratio [4]: 3.8; ED50 (Rattus norvegicus [5]): 0.47 mg/kg; selectivity ratio [6]: 6.7
CCCCOC(=O)Cc1ccc2c(c1)C(=O)c1ccccc1CO2	12.7	14.7	–
CCCOC(=O)Cc1ccc2c(c1)C(=O)c1ccccc1CO2	16.7	3.55	–
O=C(O)Cc1ccc2c(c1)Cc1ccccc1CO2	–	200	–
O=C(O)Cc1ccc2c(c1)C(=O)c1cccc(Cl)c1CO2	> 50	< 50	–
COC(=O)Cc1ccc2c(c1)C(O)c1ccccc1CO2 (centres undefined)	–	> 200	–
CC(C)OC(=O)Cc1ccc2c(c1)C(=O)c1ccccc1CO2	< 50	6.84	–
CCOC(=O)Cc1ccc2c(c1)C(=O)c1ccccc1CO2	> 50	6.85	–
O=C(O)Cc1cc(Cl)c2c(c1)C(=O)c1ccccc1CO2	–	> 50	–
O=C(O)Cc1ccc2c(c1)C(=O)c1ccccc1CS2	–	–	inhibition in vivo at 50 mg/kg (Rattus norvegicus [7]): 42.7%
COC(=O)Cc1ccc2c(c1)C(OC)c1ccccc1CO2 (centres undefined)	–	> 200	–
COc1ccc2c(c1)COc1ccc(CC(=O)O)cc1C2=O	> 50	58.6	–
Cc1cccc2c1C(=O)c1cc(CC(=O)O)ccc1OC2	–	> 50	–
O=C(O)Cc1ccc2c(c1)C(=O)c1cc(F)ccc1CO2	–	356	–
O=C(O)Cc1ccc2c(c1)C(=O)c1cc(C(F)(F)F)ccc1CO2	–	> 50	–
CCCCCOC(=O)Cc1ccc2c(c1)C(=O)c1ccccc1CO2	> 50	2.9	–
